According to ChEMBL document CHEMBL1287740, “Synthesis and bio-evaluation of alkylaminoaryl phenyl cyclopropyl methanones as antitubercular and antimalarial agents” (Bioorg Med Chem, 2010):
≈ marks a conversion by molar mass, not a printed value. Calls of active or inactive are those of the source. No cut-off for these calls is given here.

What was measured:
[1] = system: Mycolicibacterium aurum; test: Inhibition of type II fatty acid biosynthesis pathway in Mycobacterium aurum at 25 uM after 12 hrs by lacZ reporter assay relative to untreated control; format: functional
In short: (§1)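 Recombinant M. aurum lacZ reporter strains (kasA promoter or hsp60 promoter) grown in Sauton's medium with kanamycin at 37 °C to 0.5 OD600, diluted to 0.04–0.05 OD, equilibrated 2 h, then treated 12 h at 37 °C (10, 25, 50, 75 µM). Cells sonicated in PBS pH 7.2 and protein normalized by Bradford. β-gal measured with ONPG (4 mg/ml), 30 min at 37 °C, stopped with Na2CO3, OD 410 nm. Triplicates, relative to untreated control.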

[2] = system: Mycobacterium tuberculosis; test: Antimicrobial activity against Mycobacterium tuberculosis H37Rv after 30 days by agar microdilution method; format: functional
In short: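 Twofold dilutions of compound in DMSO incorporated into Middlebrook 7H10 medium with OADC supplement in slanted tubes, preincubated 37 °C for 24 h, then streaked with H37Rv harvested from L-J medium into 0.85% saline with 0.05% Tween-80 (5 × 10^5 bacilli per tube). Incubated at 37 °C; MIC = lowest concentration giving complete inhibition of colonies versus drug-free control.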

[3] = Selectivity index, ratio of CC50 for african green monkey (Cercopithecus aethiops) Vero cells to IC50 for Plasmodium falciparum 3D7; format: functional
In short: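 Ratio of Vero CC50 (resazurin fluorescence after 72 h exposure) to P. falciparum 3D7 IC50 (radiolabelled hypoxanthine uptake; 24 h compound exposure, then 48 h with label).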

[4] = system: Plasmodium falciparum; test: Antimalarial activity against Plasmodium falciparum 3D7 assessed as maturation of schizonts after 24 to 32 hrs by microdilution method; format: functional
In short: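 P. falciparum 3D7 (chloroquine sensitive); twofold serial dilutions in complete RPMI 1640 from 10 mg/ml DMSO stocks, parasitized RBCs added (final hematocrit 3–4%, 1.0–2.0% parasitaemia, >95% rings). Incubated 24–32 h at 37 °C with 5% CO2. Thin smears stained with 15% Giemsa; schizont maturation scored against controls to give MIC.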

[5] = system: Plasmodium falciparum; test: Antimalarial activity against Plasmodium falciparum 3D7 assessed as radiolabeled hypoxanthine uptake after 48 hrs by scintillation counting; format: functional, organism-based; conditions: 3D7, 48 h
In short: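 Chloroquine-sensitive P. falciparum 3D7 asynchronous culture at 0.5% parasitaemia and 1.5% hematocrit, exposed to compounds for 24 h at 37 °C in CO2. Radiolabelled hypoxanthine (0.5 µCi/well) then added and incubation continued 48 h. Cells harvested onto filter paper, and radioactivity counted by scintillation β-counter. IC50 derived from hypoxanthine uptake.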

[6] = system: Mycolicibacterium aurum; test: Inhibition of type II fatty acid biosynthesis pathway in Mycobacterium aurum at 50 uM after 12 hrs by lacZ reporter assay relative to untreated control; format: functional; in short: as §1
[7] = Cytotoxicity against african green monkey Vero cells after 72 hrs; format: cell-based; conditions: chlorocebus sabaeus
In short: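 Vero (C1008 monkey kidney) cells grown in MEM + 15% FBS, 5% CO2, 37 °C. Trypsinized cells at 1 × 10^5 cells/ml seeded and allowed to adhere overnight, then exposed to serial compound dilutions for 72 h. Resazurin added and fluorescence read after 4 h.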

Row | SMILES | inhibition at 25 µM [1] [%] | MIC [2] | Ratio CC50/IC50 [3] | MIC [4] [µg/mL] | IC50 [5] [µg/mL] | inhibition at 50 µM [6] [%] | CC50 at 72 h [7] [µg/mL] | inhibition [1] | inhibition [6]
1 | CN1CCN(c2ccc(C(=O)/C=C/c3ccc(Cl)cc3)cc2)CC1 | 13.6 | 3.12 µg/mL (≈ 9.15 µM) | 8.69 | 50 (≈ 147 µM) | 11.8 (≈ 34.6 µM) | 14.7 | 102 (≈ 301 µM) |  | 
2 | CCCCCCCCCCCCCCCCNc1ccc(C(=O)C2CC2c2ccc(Cl)cc2)cc1 (centres undefined) | 36 | Insoluble | 89.68 | 50 (≈ 101 µM) | 4.57 (≈ 9.21 µM) | 36.7 | 410 (≈ 826 µM) |  | 
3 | CCCCN(CCCC)c1ccc(C(=O)C2CC2c2ccc(Cl)cc2)cc1 (centres undefined) | 41.5 | 12.5 µg/mL (≈ 32.6 µM) | 590.04 | 10 (≈ 26 µM) | 0.73 (≈ 1.9 µM) | 37.5 | 431 (≈ 1120 µM) |  | 
4 | CN(C)c1ccc(C(=O)C2CC2c2ccc(Cl)cc2)cc1 (centres undefined) |  | Insoluble | 240.4 | 10 (≈ 33.4 µM) | 1.43 (≈ 4.77 µM) |  | 344 (≈ 1150 µM) |  | 
5 | O=C(c1ccc(NCc2ccco2)cc1)C1CC1c1ccc(Cl)cc1 (centres undefined) | 16.5 | 3.12 µg/mL (≈ 8.87 µM) | 149.64 | 10 (≈ 28.4 µM) | 1.71 (≈ 4.86 µM) | 27.4 | 256 (≈ 727 µM) |  | 
6 | O=C(/C=C/c1ccc(Cl)cc1)c1ccc(N2CCOCC2)cc1 | 47.1 | 6.25 µg/mL (≈ 19.1 µM) | 7.33 | 50 (≈ 153 µM) | 4.86 (≈ 14.8 µM) | 42.9 | 35.6 (≈ 109 µM) |  | 
7 | NNC(=O)c1ccncc1 [ISONIAZID] |  | 0.025 µg/mL (≈ 0.182 µM) |  |  |  |  |  |  | 
8 | O=C(/C=C/c1ccc(Cl)cc1)c1ccc(NCc2ccco2)cc1 |  | 12.5 µg/mL (≈ 37 µM) | 531.62 | 10 (≈ 29.6 µM) | 0.76 (≈ 2.25 µM) |  | 404 (≈ 1200 µM) |  | 
9 | O=C(c1ccc(N2CCN(c3cccc(Cl)c3Cl)CC2)cc1)C1CC1c1ccc(Cl)cc1 (centres undefined) | 15.7 | 12.5 µg/mL (≈ 25.7 µM) | 43.38 | 50 (≈ 103 µM) | 8.82 (≈ 18.2 µM) | 31.8 | 383 (≈ 788 µM) |  | 
10 | O=C(c1ccc(NC2CCCCC2)cc1)C1CC1c1ccc(Cl)cc1 (centres undefined) |  | > 12.5 µg/mL | 261.57 | 10 (≈ 28.3 µM) | 0.75 (≈ 2.12 µM) |  | 196 (≈ 554 µM) | inactive | inactive
11 | COc1ccc(C2CC2C(=O)c2ccc(N3CCN(C)CC3)cc2)cc1OC (centres undefined) |  | > 12.5 µg/mL | 37.23 | 50 (≈ 131 µM) | 2.09 (≈ 5.49 µM) |  | 77.8 (≈ 205 µM) |  | 
12 | CCCCCCCNc1ccc(C(=O)C2CC2c2ccc(OC)c(OC)c2)cc1 (centres undefined) |  | > 12.5 µg/mL | 121.67 | 10 (≈ 25.3 µM) | 2.24 (≈ 5.66 µM) |  | 273 (≈ 689 µM) |  | 
13 | CCCCNc1ccc(C(=O)C2CC2c2ccc(Cl)cc2)cc1 (centres undefined) | 39.5 | 12.5 µg/mL (≈ 38.1 µM) | 958.69 | 0.6 (≈ 1.83 µM) | 0.33 (≈ 1.01 µM) | 60.9 | 316 (≈ 965 µM) |  | 
14 | O=C(c1ccc(NCCn2ccnc2)cc1)C1CC1c1ccc(Cl)cc1 (centres undefined) | 48.6 | 6.25 µg/mL (≈ 17.1 µM) | 6948.57 | 0.062 (≈ 0.169 µM) | 0.035 (≈ 0.0957 µM) | 50.2 | 243 (≈ 665 µM) |  | 
15 | O=C(c1ccc(NCCO)cc1)C1CC1c1ccc(Cl)cc1 (centres undefined) |  | > 12.5 µg/mL | 508.33 | 2 (≈ 6.33 µM) | 0.6 (≈ 1.9 µM) |  | 305 (≈ 966 µM) |  | 
